M1 ag = agonists of M1 muscarinic receptor; CHO-M1 cells, Fluo-4 calcium fluorescence, agonist mode; hits give high values; B-score at 10 µM; 3% of 64,000 active; AID 626;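 active means fluorescence rise, raw or as B-score row- and column-corrected plate score, outside the 99.7% band of its plate's samples, either direction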
D1 allo mod = allosterically modulates the human D1 dopamine receptor; HEK293 D1, CRE-luciferase, dopamine EC30 potentiation; actives deviate in either direction; B-score at 10 µM; 5.9% of 58,000 active; P21728;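 active means luminescence count or its row- and column-corrected plate score outside the 99.7% band of the plate's sample wells, on either side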
M1 antagonist = M1 muscarinic receptor (rat) antagonism. P08482. CHO-M1 cells, Fluo-4 calcium, ACh EC80 antagonist mode; hits give low values. B-score at 10 µM. 3.4% of 64,000 active;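 active means calcium fluorescence response, raw or row-and-column corrected B-score, differing from the plate sample mean either way at a set confidence level, mostly lower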
S1P1 ag-PAM = activates or potentiates agonism at human S1P1 receptor; P21453; 0.57% of 56,000 active; activation, % at 9.5 µM; S1P1 CRE-bla cells, forskolin, beta-lactamase FRET, potentiator mode; S1P1 agonist co-added at EC20, 2 nM; 100% = saturating reference agonist, 0% = basal;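 active means activation above a cutoff set at the mean activation of all tested compounds plus 3 SD, cut at about 54% in these data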;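 further: forskolin at 4 µM as EC80 and the EC20 agonist is SEW2871; 100% = SEW2871 at its EC100 plus forskolin at EC80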
S1P3 agonist = activates the human S1P3 receptor | 0.1% of 60,000 active | S1P3 NFAT-BLA reporter cells, agonism, FRET ratio; relative to 1 µM S1P, basal subtracted | activation, % at 4.5 µM | AID 373 | Q99500;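 active means activation above the screen-wide mean plus 3 SD, cut at about 4.5% in these data, passing the limit was not always enough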
Target sequence (Q99500 whole entry, looked up): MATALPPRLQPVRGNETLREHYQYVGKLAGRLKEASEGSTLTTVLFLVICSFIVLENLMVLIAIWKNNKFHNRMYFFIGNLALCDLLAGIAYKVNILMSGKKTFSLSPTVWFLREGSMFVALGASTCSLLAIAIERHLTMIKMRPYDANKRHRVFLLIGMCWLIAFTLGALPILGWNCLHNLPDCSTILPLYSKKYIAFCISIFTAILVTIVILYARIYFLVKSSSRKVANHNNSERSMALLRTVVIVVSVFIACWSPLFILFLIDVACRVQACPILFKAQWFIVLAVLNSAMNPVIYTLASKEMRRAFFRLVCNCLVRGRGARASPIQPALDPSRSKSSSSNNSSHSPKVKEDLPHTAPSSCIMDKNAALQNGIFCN
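Assay system: stable CHO line with human S1P3, Gα16, NFAT-BLA reporter; Detection: FRET β-lactamase substrate fluorescence, excitation 405 nm, 460/535 nm emission ratio, background-subtracted; Read-out: percent activation versus median 1 µM S1P response, basal-subtracted, per plate; Incubation: cells plated overnight, compound 4 h 37 °C, substrate 2 h RT.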
M1 ag confirm = rat M1 muscarinic agonism, confirmation; CHO-M1 cells, Fluo-4 calcium fluorescence, agonist mode; actives lie on both sides; 19% of 1,700 active; AID 1488; fluorescence change (max-min) at 10 µM; shares compounds with M1 ag;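 active means fluorescence change differs from the solvent-only DMSO control mean at a set confidence level in both duplicate runs; inconclusive means differs from solvent-only control mean in just one of two runs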;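 further: an EC20 dose of acetylcholine follows compound addition during the same imaging run; raw fluorescence intensity difference in instrument units with no normalization to controls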
M4 ag counter = activates rat M4 receptor in counter-screen for M1 agonists. fluorescence change (max-min) at 10 µM. 9% of 1,700 active. CHO M4/Gqi5 cells, Fluo-4 calcium fluorescence, agonist mode; actives lie on both sides. AID 1741. shares compounds with M1 ag;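 active means fluorescence change differing from the plate's solvent-only control wells at 99.7% confidence in both duplicates, whether higher or lower; inconclusive means differs from solvent controls in only one of two duplicates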
Numbers without * were called inactive; ? = inconclusive; . = no result given. Hits are enriched below; roughly 11% of the tested compounds scored in any of these assays.

SMILES	M1 ag	D1 allo mod	M1 antagonist	S1P1 ag-PAM	S1P3 agonist	M1 ag confirm	M4 ag counter
CCOC(=O)N1CCN(c2nc3ccccc3nc2C(C#N)C(=O)NCCc2ccccc2)CC1 (stereo not given)	21.6*	-0.0349	-0.621	7.8	-0.6	?	81.2
CCOc1cc(-c2nc3ccccn3c2NCC2CCCO2)ccc1O (stereo not given)	10.4*	-4.11*	-1.77*	-5.9	-1.4	-4.31	-10.5
CCOC(=O)Cc1nnc(NC(=O)CSc2nnc3c4ccccc4n(C)c3n2)s1	-0.305	1.88	0.496	-28.9	-1.6	.	.
COc1ccc(CC(=O)Nc2cccc(-c3nnc(-c4cccc(C)c4)o3)c2)cc1OC	6.56*	-2.66*	-7.27*	.	-1.6	-20.1	?
Cc1ccc(N2C(=O)c3ccc(C(=O)N4CCN(c5ccccc5F)CC4)cc3C2=O)cc1	-0.145	-0.0493	0.213	16.0	1.3	.	.
Nc1ncc2c(n1)CC(c1ccco1)CC2=O (stereo not given)	0.978	1.77	-0.556	.	-0.8	.	.
Cc1ccc(-c2cnc(N)n2C)cc1C	0.508	-3.71	-1.89	36.2	1.1	.	.
CCn1ncc(C2=NOC(C(=O)NCc3ccc(OC)cc3)C2)c1C (stereo not given)	-0.509	0.0179	-0.0406	-2.4	-0.9	.	.
COCCn1c(SCC(=O)c2ccc(F)cc2)nnc1C(C)C	0.0909	0.0651	0.0409	-7.2	0.0	.	.
COc1cc2nc(-c3ccccc3)nc(N3CCCC3)c2cc1OC	-0.718	.	-0.339	-10.0	-5.1	.	.
O=C(Cc1ccccc1)Nc1cccc(-c2nnc(-c3ccco3)o2)c1	5.23*	.	-1.19	3.3	0.9	-1.4	-37.3
COC(=O)c1cccc(C(=O)Nc2cnc3ccccc3c2)n1	3.74*	-0.337	-0.437	-14.1	1.1	-11.2	?
CCc1nc(SCC(=O)N2CCC(C)CC2)c2c(=O)n(C)c(=O)n(C)c2n1	3.41*	0.0315	-3.47*	-4.8	-0.2	?	-24.3
COc1ccc(S(=O)(=O)N2CCN(c3nc4ccccc4nc3-n3nc(C)cc3C)CC2)cc1	0.222	-1.14	-1.02	.	0.2	.	.
CCCc1nc(SCc2cccnc2)c2c(=O)n(C)c(=O)n(C)c2n1	2.58*	.	-1.02*	-15.1	0.1	-24.7*	-81.1*
CC(C)c1nc(SCC(=O)N2CCOCC2)c2c(=O)n(C)c(=O)n(C)c2n1	8.34*	-0.0718	-0.0302	-5.9	-0.8	-23.3	-31.6
COc1cc(CSc2nnnn2-c2ccc(C)cc2)cc(OC)c1OC	5.8*	-0.33	-2.5*	102.1*	-1.9	3.54	?
Cc1cc(C)n2nc(SC3CCCCN(C(=O)c4ccc(F)cc4)C3=O)nc2n1 (stereo not given)	-0.272	0.146	-0.821	7.1	0.0	.	.
CCCN1C2CCCC1CC(NC(=O)NC1CCCCC1)C2 (stereo not given)	-0.13	-0.241	-0.41	8.7	-0.5	.	.
OC(CNCCc1ccccc1)c1ccccc1 (stereo not given)	-0.894	-0.483	-0.0336	-20.0	0.7	.	.
Cc1nn(-c2ccccc2)c(N2CCCC2)c1/C=N/n1cnc2scc(-c3ccccc3)c2c1=O	9.13*	-0.112	-2.44*	12.2	-1.0	5.57	-14.6
COc1ccc(CCNC2=NCC(C)S2)cc1 (stereo not given)	30.7*	.	-1.61	-4.4	-0.9	-4.95	?
Cc1ccnc(SCC(=O)Nc2sc3c(c2C#N)CCCC3)n1	3.38*	0.00597	-2.12	100.3*	-2.0	-18.2	?
CSc1ncccc1C(=O)OCC(=O)NC1CCS(=O)(=O)C1 (stereo not given)	1.25	.	0.0801	5.0	-0.4	.	.
Fc1ccccc1N1CCN(c2nc3ccccc3n3nnnc23)CC1	12.4*	-0.452	0.162	-22.1	0.3	?	35.4
COc1cc(C2C3CN(C)CC=C3C(C#N)=C(N)C2(C#N)C#N)ccc1OC(C)C (stereo not given)	5.07*	-4.87*	-0.346	.	.	30.4	31.4
CCOc1ccc(S(=O)(=O)NCC2CCCO2)c2cccnc12 (stereo not given)	0.289	-1.19	1.6	10.5	0.3	.	.
CC(C)c1nc(SCC(=O)N2CCN(c3ccccc3)CC2)c2c(=O)n(C)c(=O)n(C)c2n1	5.66*	-3.86*	-3.64*	13.8	0.7	?	-49.2
Cc1cccc(NC(=O)c2oc3ccc(S(=O)(=O)N4CCOCC4)cc3c2C)c1C	9.51*	-2.27	-1.29	-4.1	-0.5	?	-32.3

Bioassay records from PubChem BioAssay.
